Active and inactive are the calls of the source. The calls are words filed in the database; no cut-off is given here.
What was measured:
VSMC [1] = assay: Inhibition of 36B4 m-RNA expression in rat VSMC up to 80 uM incubated for 2 hrs followed by compound wash out and re-treatment for 4 hrs by NanoGlo assay; format: functional, cell-based
VSMC [2] = assay: Inhibition of TNT1 m-RNA expression in rat VSMC up to 80 uM incubated for 2 hrs followed by compound wash out and re-treatment for 4 hrs by NanoGlo assay; format: functional, cell-based
HeLa [3] = assay: Inhibition of TEAD in human HeLa cells assessed as reduction in CTGF m-RNA expression incubated for 2 hrs followed by compound wash out and re-treatment for 4 hrs by NanoGlo assay; format: cell-based
[4] = molecular target: T1, Transcriptional enhancer factor TEF-1 (Homo sapiens, UniProt P28347); assay: Inhibition of human HEK293 cell lysate derived YAP interaction with recombinant GST-tagged human TEAD1 (194 to 411 residues) expressed in Escherichia coli soluBL21 at 200 uM after 18 hrs by Western blot analysis; format: subcellular
Summary of the method: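 GST–TEAD1 (about 5 μg) immobilized on glutathione resin beads, incubated with HEK293 whole-cell lysate containing endogenous YAP at 4 °C for 18 h. Resin washed; bound proteins eluted by boiling in Laemmli buffer. YAP and GST quantified by Western blot (anti-YAP, anti-GST); n = 2.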

HeLa [5] = assay: Inhibition of 36B4 m-RNA expression in human HeLa cells up to 80 uM incubated for 2 hrs followed by compound wash out and re-treatment for 4 hrs by NanoGlo assay; format: functional, cell-based
VSMC [6] = assay: Antiproliferative activity against rat VSMC assessed as reduction in EdU incorporation after 24 hrs by Hoechst 33342 staining-based fluorescence assay; format: functional, cell-based
Summary of the method: (§1)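 Click-iT EdU assay. Cells were treated with compound for 24 h total, with 10 μM EdU present for the final labeling period. Cells were then fixed in 4% formaldehyde, stained for EdU and counterstained with Hoechst 33342 for 20 min. EdU-positive nuclei were counted in at least three fields per well; n = 4.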

Rattus norvegicus [7] = species: Rattus norvegicus; assay: Inhibition of TEAD in rat VSMC assessed as reduction in CCN1 m-RNA expression incubated for 2 hrs followed by compound wash out and re-treatment for 4 hrs by NanoGlo assay
[8] = molecular target: T1, Transcriptional enhancer factor TEF-1; assay: Inhibition of NL-tagged YAP (unknown origin) interaction with myc-tagged human TEAD1 preincubated for 1 hr followed by NL-tagged YAP addition by NanoGlo assay
Summary of the method: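 Myc-TEAD1 from transfected HeLa lysate was captured with anti-myc antibody on protein-G-coated 96-well plates. Wells were pretreated with compound in PBS for 1 h at 4 °C, then co-incubated with lysate from HeLa cells expressing YAP–nanoluciferase. After four PBS washes, bound YAP–NL was read with NanoGlo.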

HeLa [9] = assay: Cytotoxicity against human HeLa cells assessed as reduction in cell viability by measuring ethidium homodimer-1 uptake at 100 uM preincubated for 10 mins followed by ethidium homodimer-1 addition measured after 10 mins by fluorescence assay; format: cell-based
Summary of the method: (§2)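 Live/dead cell viability assay in HeLa cells. Maximum death was set by treating cells 10 min with 0.1% Triton-X, then 10 min with 0.4 μM ethidium homodimer-1. Fluorescence was read on a plate reader.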

HeLa [10] = assay: Antiproliferative activity against human HeLa cells assessed as reduction in EdU incorporation after 24 hrs by Hoechst 33342 staining-based fluorescence assay; format: functional, cell-based; summary of the method: as §1
Rattus norvegicus [11] = species: Rattus norvegicus; assay: Inhibition of TEAD in rat VSMC assessed as reduction in CTGF m-RNA expression incubated for 2 hrs followed by compound wash out and re-treatment for 4 hrs by NanoGlo assay
HeLa [12] = assay: Inhibition of TEAD in human HeLa cells assessed as reduction in CCN1 m-RNA expression incubated for 2 hrs followed by compound wash out and re-treatment for 4 hrs by NanoGlo assay; format: cell-based
[13] = Inhibition of TEAD (unknown origin) expressed in human HeLa cells after 6 hrs by nanoluciferase reporter gene assay; format: cell-based
Summary of the method: (§3)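 HeLa cells stably transduced with a lentiviral 8×TEAD-element secreted nanoluciferase reporter were seeded at 2 × 10^4 cells/well and grown 48 h. They were washed and treated with compound for 2 h, washed again and re-treated for 4 h. Secreted nanoluciferase in the conditioned medium was assayed with NanoGlo; n = 3.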

HeLa [14] = assay: Inhibition of TNT1 m-RNA expression in human HeLa cells up to 80 uM incubated for 2 hrs followed by compound wash out and re-treatment for 4 hrs by NanoGlo assay; format: functional, cell-based
[15] = molecular target: T1, Transcriptional enhancer factor TEF-1; assay: (§4) Inhibition of GFP-tagged YAP1 (unknown origin) interaction with myc-tagged human TEAD1 expressed in human HeLa cells by measuring myc-TRAP at 200 uM incubated for 30 mins with myc-tagged human TEAD1 lysate followed by GFP-tagged YAP1 lysate addition measured after 30 mins by Western blot based immunoprecipitation assay; format: cell-based
Summary of the method: (§5)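 Myc-TEAD1 and GFP-YAP1 were expressed separately in transfected HeLa cells, and pooled cytosolic plus nuclear extracts were prepared. The myc-TEAD extract was incubated 30 min on ice with 200 μM compound, then an equal volume of GFP-YAP lysate was added for another 30 min. Complexes were pulled down with GFP-Trap or Myc-Trap beads and quantified by Western blot; n = 3.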

HeLa [16] = assay: Antimigratory activity in human HeLa cells incubated for overnight followed by media replacement and measured every hour for 24 hrs by phase contrast microscopic analysis; format: functional, cell-based
Summary of the method: (§6)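 IncuCyte real-time scratch wound assay. Cells were seeded in 96-well plates and grown 36 h, then pretreated overnight with compound. Wells were scratched and the medium was replaced with compound-containing medium. Phase-contrast images of the wound were taken hourly for 24 h and relative wound confluence was calculated; n = 4.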

VSMC [17] = assay: Antimigratory activity in rat VSMC incubated for overnight followed by media replacement and measured every hour for 24 hrs by phase contrast microscopic analysis; format: functional, cell-based; summary of the method: as §6
HeLa [18] = assay: Inhibition of TEAD (unknown origin) expressed in human HeLa cells at 100 uM after 6 hrs by nanoluciferase reporter gene assay relative to control; format: cell-based; summary of the method: as §3
HeLa [19] = assay: Cytotoxicity against human HeLa cells assessed as reduction in cell viability by measuring ethidium homodimer-1 uptake at 60 uM preincubated for 10 mins followed by ethidium homodimer-1 addition measured after 10 mins by fluorescence assay; format: cell-based; summary of the method: as §2
[20] = molecular target: T1, Transcriptional enhancer factor TEF-1; assay: as §4, with “GFP-Trap” for “myc-TRAP”; format: cell-based; summary of the method: as §5
HeLa [21] = assay: Inhibition of TEAD (unknown origin) expressed in human HeLa cells up to 150 uM after 6 hrs by nanoluciferase reporter gene assay; format: cell-based; summary of the method: as §3
HeLa [22] = assay: Cytotoxicity against human HeLa cells assessed as reduction in cell viability by measuring ethidium homodimer-1 uptake up to 150 uM preincubated for 10 mins followed by ethidium homodimer-1 addition measured after 10 mins by fluorescence assay; format: cell-based; summary of the method: as §2

T1 sequence (P28347 whole entry, the tested form may be a part): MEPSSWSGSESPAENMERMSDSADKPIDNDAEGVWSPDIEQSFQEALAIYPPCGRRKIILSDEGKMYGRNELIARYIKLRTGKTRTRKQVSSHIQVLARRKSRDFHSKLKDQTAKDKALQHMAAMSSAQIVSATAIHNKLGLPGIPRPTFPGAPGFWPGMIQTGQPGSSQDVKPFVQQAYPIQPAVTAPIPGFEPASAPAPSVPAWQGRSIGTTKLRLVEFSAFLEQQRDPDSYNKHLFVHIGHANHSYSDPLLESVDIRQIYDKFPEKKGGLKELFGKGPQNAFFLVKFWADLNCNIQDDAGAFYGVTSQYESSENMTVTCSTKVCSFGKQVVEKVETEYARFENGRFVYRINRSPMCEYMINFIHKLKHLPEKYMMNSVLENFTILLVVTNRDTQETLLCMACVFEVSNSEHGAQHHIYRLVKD

SMILES: Cc1ccc2c(c1)c1c3n2CCN(C[C@H](O)CN2CCN(C(=O)c4ccco4)CC2)[C@@H]3CCC1
- inhibition (VSMC [1]): inactive
- inhibition (VSMC [2]): inactive
- inhibition (HeLa [3]): Dose-dependent effect
- inhibition [4]: Active
- inhibition (HeLa [5]): inactive
- Activity (VSMC [6]): Dose-dependent effect
- inhibition (Rattus norvegicus [7]): Dose-dependent effect
- inhibition [8]: Dose-dependent effect
- Activity (HeLa [9]): Non-Toxic
- Activity (HeLa [10]): Dose-dependent effect
- inhibition (Rattus norvegicus [11]): Dose-dependent effect
- inhibition (HeLa [12]): Dose-dependent effect
- IC50 [13]: 110 µM
- inhibition (HeLa [14]): inactive
- inhibition [15]: Active
- Activity (HeLa [16]): Dose-dependent effect
- Activity (VSMC [17]): Dose-dependent effect
- inhibition (HeLa [18]): > 60%
- Activity (HeLa [19]): Non-Toxic
- inhibition [20]: Active

SMILES: O=C(O)c1ccco1
- inhibition (HeLa [21]): inactive
- Activity (HeLa [22]): Non-Toxic

SMILES: OCC(O)CN1CCNCC1 (stereo not given)
- inhibition (HeLa [21]): inactive
- Activity (HeLa [22]): Non-Toxic

SMILES: COc1ccc2nc(NC3=NCN(Cc4ccco4)CN3)nc(C)c2c1
- Activity (HeLa [9]): Non-Toxic
- inhibition (HeLa [18]): > 60%

SMILES: CCc1nc(C)nc(Oc2ccc(OCCOc3ccc(C)cc3C)nn2)n1
- Activity (HeLa [9]): Non-Toxic
- inhibition (HeLa [18]): > 60%

SMILES: O=C(NCCn1ncc2c(N3CCN(c4ncccn4)CC3)ncnc21)C12CC3CC(CC(C3)C1)C2
- Activity (HeLa [9]): Non-Toxic
- inhibition (HeLa [18]): > 60%
